# Screening results from PubChem BioAssay.
# KCNK3 inh = human KCNK3 channel inhibition, primary screen. O14649. CHO-KCNK3 thallium flux, FluxOR fluorescence; stronger effect = lower value. B-score at 10 µM. actives 0.84% (n = 340,000);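 active means B-score under library mean minus 4 SD, starting fluorescence ratio at most library mean plus 5 SD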;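 further: more negative B-score means stronger inhibition of thallium flux through KCNK3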
# KCNQ1 pot = potentiates or activates the human KCNQ1 potassium channel. AID 2648. actives 0.35% (n = 310,000). B-score at 10 µM. CHO-K1 KCNQ1, thallium flux FluxOR fluorescence; stronger effect = higher value. P51787;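 active means fluorescence ratio B-score, a plate-corrected score, at least three library SD, with initial intensity B-score within 5 SD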
# Target sequence (P51787 whole entry, looked up): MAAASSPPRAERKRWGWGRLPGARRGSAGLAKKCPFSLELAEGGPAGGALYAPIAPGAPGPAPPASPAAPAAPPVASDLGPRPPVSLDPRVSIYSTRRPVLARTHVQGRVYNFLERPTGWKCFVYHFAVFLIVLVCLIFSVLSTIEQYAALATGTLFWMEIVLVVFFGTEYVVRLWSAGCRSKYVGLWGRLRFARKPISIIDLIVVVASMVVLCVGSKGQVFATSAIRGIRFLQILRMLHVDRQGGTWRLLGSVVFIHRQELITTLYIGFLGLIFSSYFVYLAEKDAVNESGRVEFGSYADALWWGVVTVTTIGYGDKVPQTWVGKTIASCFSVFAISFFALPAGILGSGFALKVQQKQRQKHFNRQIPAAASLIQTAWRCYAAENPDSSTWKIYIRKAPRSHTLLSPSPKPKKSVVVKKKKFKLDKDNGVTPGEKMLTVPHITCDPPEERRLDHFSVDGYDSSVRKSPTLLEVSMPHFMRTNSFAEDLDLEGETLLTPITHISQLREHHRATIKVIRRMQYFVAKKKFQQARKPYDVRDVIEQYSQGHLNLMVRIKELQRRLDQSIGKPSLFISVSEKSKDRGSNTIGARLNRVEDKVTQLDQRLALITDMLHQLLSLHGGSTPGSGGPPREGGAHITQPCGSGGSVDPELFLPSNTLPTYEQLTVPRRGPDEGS
#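 System: CHO-K1 cells stably expressing KCNQ1 / Medium: assay buffer for compound exposure, DMSO matched across wells / Reagent: thallium- and potassium-containing depolarizing buffer / Compound: one concentration, matched DMSO / Incubation: 20 min compound pretreatment at room temperature / Measured by: kinetic FluxOR fluorescence, 10 s baseline plus 110 s post-stimulus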
# KCNK9 inh = inhibitors of human KCNK9 two-pore domain potassium channel; HEK293 KCNK9, FluxOR thallium flux fluorescence; stronger effect = lower value; AID 488922; B-score at 10 µM; Q9NPC2; actives 1.2% (n = 310,000);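 active means ratio B-score over 3 SD below the library mean, with starting fluorescence within 5 SD of its mean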;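 further: negative B-score means less thallium flux so channel inhibition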
# hERG rescue = hERG (human) protection from proarrhythmic block. CHO-hERG, FluxOR thallium flux, dofetilide IC70 present. AID 1511. Q12809. activation (rescue from dofetilide block), less the hit threshold, % at 10 µM. actives 0.51% (n = 310,000);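 active means activation above the mean of controls blocked by dofetilide plus 5 SD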;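 further: thallium influx through hERG after potassium depolarization seen as dye fluorescence rise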
# KCC2 mod = modulates chloride dependent transport by human KCC2 | Q9H2X9 | KCC2 cells, thallium flux FluoZin-2 fluorescence | B-score of Tl+ flux slope (higher = more flux/activation; lower = inhibition) at 10 µM | actives 2.2% (n = 190,000) | AID 1456;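 active means thallium flux slope and its plate-corrected score both differing from the plate sample mean at a set confidence after two filtering rounds, in either direction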;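 further: slope of fluorescence scaled to starting intensity during 10 to 20 s after thallium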
# KCNQ1 block = blocks the human KCNQ1 potassium channel; P51787; CHO-K1 KCNQ1, FluxOR thallium flux fluorescence; stronger effect = higher value; B-score at 10 µM; actives 1.3% (n = 310,000); AID 2642;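 active means compounds whose thallium flux B-score, printed positive for inhibition, exceeds three library SD while starting fluorescence stays within three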;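 further: channel opened by potassium depolarization with thallium stimulus after 20 min compound exposure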
# KCNK9 block conf = confirmation of human KCNK9 potassium channel inhibitors; AID 492992; HEK293 KCNK9 cells, FluxOR thallium flux fluorescence; actives 43% (n = 4,900); shares compounds with KCNK9 inh; inhibition, % at 10 µM;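 active means thallium signal inhibited by more than 5 SD of the compound-free buffer control wells, on both duplicate plates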;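 further: 0% = assay buffer control wells without compound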
# Kir2-1 spec = selectivity of KCNK9 modulators against mouse Kir2.1. shares compounds with KCNK9 inh. Kir2.1 cells, FluxOR thallium flux fluorescence. inhibition, % at 10 µM. actives 4% (n = 4,900);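 active means thallium signal drop more than 5 SD beyond the mean of the no-compound control wells, seen in both duplicate plates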;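 further: signal is fluorescence rise after thallium addition divided by baseline fluorescence; plate controls were assay buffer only for no effect and full block by chlorpromazine control for full effect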
# KCNK9 uninduced = second check of KCNK9 modulator effects in non-induced HEK293 cells; shares compounds with KCNK9 inh; FluxOR thallium flux; inhibition, % at 10 µM; actives 40% (n = 4,900); AID 492997;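 active means thallium signal drop beyond 5 SD of the untreated control mean, on both duplicate plates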;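 further: plate controls were buffer only IC0 wells for no effect and SID17386958 at its maximal inhibitory level for full effect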
# Active calls of the source: *; i = inactive; . = no result shown. Shown are actives, neighbours in structure and some others; about 4.1% of the full set was active somewhere.
SMILES,KCNK3 inh,KCNQ1 pot,KCNK9 inh,hERG rescue,KCC2 mod,KCNQ1 block,KCNK9 block conf,Kir2-1 spec,KCNK9 uninduced
O=C(Nc1cccnc1)c1ccc2nc(-c3ccccc3)c(-c3ccccc3)nc2c1,i,i,-10.9*,-9.9,.,i,42.0%*,i,39.5%*
COc1ccccc1-n1c(SCc2cc(=O)oc3cc(O)ccc23)nc2ccccc2c1=O,i,i,-8.33*,-6.2,0.00329,i,32.5%*,i,i
CCCCCCCCCCOC(=O)Cn1c(COc2ccccc2OC)[n+](C)c2ccccc21,i,i,-15.2*,-6.4,.,i,78.5%*,84.5%*,41.5%*
COc1cccc(/C=N/NC(=O)c2cnccn2)c1,i,i,i,-5.7,-0.273,i,.,.,.
Nc1ccc(O)c2c1C(=O)c1ccccc1C2=O,i,i,i,-5.7,-1.03,i,.,.,.
N#CC(c1ccccc1)C1CCN(Cc2ccccc2)CC1 (stereo not drawn),i,i,i,-8.1,0.163,i,i,i,i
Cc1nn(-c2ccccc2)c(Cl)c1/C=C1\SC(=S)N(CCCCCC(=O)O)C1=O,i,i,i,-19.5,-1.94,i,i,i,i
CN(Cc1cnn(-c2ccc(F)cc2)c1)Cc1nc(Cc2ccccc2)no1,i,i,i,-14.1,-3.04,i,i,i,i
Cc1cc(Oc2ccc(N)cn2)cc(C)c1Cl,i,i,i,-4.4,0.614,i,.,.,.
COc1ccc(OCC(=O)OCC(=O)c2ccc(OC)c(F)c2)cc1,i,.,.,.,.,.,.,.,.
Fc1ccccc1N1CCN(C2CCCN(Cc3cccc(C(F)(F)F)c3)C2)CC1 (stereo not drawn),i,i,i,-12.6,.,i,i,i,i
COc1cccc(C(=O)NC(C)c2ccc(-c3ccccc3)cc2)c1OC (stereo not drawn),i,i,i,-8.0,.,i,i,i,i
O=C1c2ccccc2C(Nc2ccc(Cl)cn2)N1c1ccccn1 (stereo not drawn),i,i,-9.75*,-8.4,-0.435,i,37.0%*,i,i
CCOC(=O)C[C@H]1c2ccc(C(F)(F)F)cc2S(=O)(=O)N1c1cccc(OC)c1,i,i,i,-8.0,.,i,.,.,.
CCCCOC(=O)c1ccc(NC(=O)c2c(N)n(C)c(=O)[nH]c2=O)cc1,.,i,i,-7.2,.,i,.,.,.
CCCc1[nH]nc2c1C1(CCN(C(=O)OCc3ccccc3)CC1)C(C#N)=C(N)O2,i,i,-9.69*,-8.8,-0.233,i,32.5%*,i,i
O=C(Nc1nc(-c2cc(Cl)sc2Cl)cs1)c1ccccc1,i,i,-9.47*,-7.1,0.931,i,33.5%*,i,i
CCOC(=O)C1CCN(C(=O)c2cc3c(C)cc(C)cc3[nH]2)CC1,i,i,i,-2.7,.,i,.,.,.
O=C(/C=C/c1ccco1)NC(=S)Nc1cccc(-c2nc3ccccc3s2)c1,i,i,i,-11.2,0.593,i,i,i,i
CCOC(=O)c1ccccc1NC(=S)N1CC(C)CC(C)C1 (stereo not drawn),i,i,i,-7.2,-0.134,i,i,i,i
CC12CCC(=O)C=C1CCC1C2C(O)CC2(C)C1CCC2(O)C(=O)COC(=O)COCC(=O)O (stereo not drawn),i,.,.,.,.,.,.,.,.
COn1c(SCc2ccccc2)nc2ccccc2c1=O,i,i,i,-12.7,1.13,i,.,.,.
CC(=O)N1CCN(c2nc(CC(C)C)c3c(c2C#N)CCC3)CC1,i,i,i,-4.6,.,i,.,.,.
COc1ccc(C(=O)CC(=O)C(=O)Nc2cc(C)ccc2C)cc1,i,i,i,-2.2,.,i,.,.,.
CCOC(=O)C1=C(CSc2nc(C)cc(C)c2C#N)OC(N)=C(C#N)C1c1ccccc1 (stereo not drawn),i,i,-13.5*,-15.8,-0.33,i,55.5%*,i,47.5%*
SMILES,KCNK3 inh,KCNQ1 pot,KCNK9 inh,hERG rescue,KCC2 mod,KCNQ1 block,KCNK9 block conf,Kir2-1 spec,KCNK9 uninduced
Cc1ccc(CN(C)C(=O)c2cccc(S(=O)(=O)N3CCN(Cc4ccccc4)CC3)c2)o1,i,i,i,-13.2,.,i,i,i,27.5%*
Nc1c(-c2ccccc2)c(CSc2nc3ccccc3[nH]2)nn1-c1cccc(Cl)c1,i,i,-12.8*,-6.4,-1.76,i,71.0%*,i,38.5%*
CCOC(=O)CCSc1nc(C)cc(C(F)(F)F)c1C#N,i,i,i,-8.7,-0.748,i,.,.,.
Cc1cccc(N2CCN(C(=S)c3ccc(-c4ccccc4[N+](=O)[O-])o3)CC2)c1,i,i,i,-10.5,-1.1,i,i,i,i
O=C(Nc1nnc(-c2ccncc2)o1)c1cccc(N2C(=O)CCC2=O)c1,i,i,i,-5.2,-0.617,i,.,.,.
CCOc1cc(CNc2ccc3c(c2)OCCO3)cc(Br)c1OC,i,i,i,-7.7,-1.35,i,i,i,i
Cc1ccc(OCCCOc2cccc3cccnc23)cc1C,i,i,i,-9.1,0.795,i,i,i,i
COc1ccc(C(=O)C2CC2c2ccc3c(c2)OCO3)cc1 (stereo not drawn),i,i,i,-7.8,-0.11,i,i,i,30.0%*
Cn1c(CN2CCCC(C(=O)c3ccc4c(c3)OCO4)C2)nc2ccccc21 (stereo not drawn),i,i,i,-9.0,-1.8,i,i,i,i
CCn1nc(C)c(CN2CCC(Oc3ccc(C(=O)N4CCCC4)cc3)CC2)c1C,i,i,i,-6.3,.,i,.,.,.
Cc1cc(C)cc(NC(=O)c2cccn2-c2ncc(C(F)(F)F)cc2Cl)c1,i,i,i,-8.2,.,i,i,i,i
O=C(Nc1ccc(F)cc1)c1nc(S(=O)(=O)Cc2ccccc2)ncc1Cl,i,i,-8.97*,-21.2,.,i,47.0%*,i,i
CC(C)[C@H](NS(=O)(=O)c1ccccc1F)C(=O)OCC(=O)Nc1cccc(S(N)(=O)=O)c1,i,.,.,.,.,.,.,.,.
O=C(NCc1ccccc1)C(c1ccc(O)cc1)N(C(=O)c1cnccn1)c1ccccc1 (stereo not drawn),i,i,i,-5.9,.,i,.,.,.
CC(/C=C1\SC(=S)N(NS(=O)(=O)c2ccccc2)C1=O)=C\c1ccccc1,i,14*,i,10.3*,4.16,i,i,i,i
